Where only a bound is given, the exact number is not on record here.

A short description of data set [1]: Cmax in chronic SCW-induced arthritis Lewis rat model plasma at ED80 concentration. In kind it is ADME, cell-free. A digest of the protocol:
(§1)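 Female Lewis rats (125-140 g) received a single i.p. streptococcal cell wall injection. Animals showing the acute phase were pooled, 4-8 per group over three experiments. Dosing was oral gavage b.i.d., days 10-21, in methylcellulose-Tween-20 vehicle. Hind paw volume was read by displacement plethysmometer on day 21, as % inhibition of swelling. Plasma was sampled up to 11 h after the last dose, 3 rats per dose. ED values came from fitted curves.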

A short description of data set [2]: Inhibition of recombinant 6 his tagged N/C-terminal MSK1 (367 to 802 residues)/MSK2 (351 to 772 residues) (unknown origin) expressed in baculovirus infected Sf9 insect cells using KKKALSRQLSVAA as substrate incubated for 1 hr followed by substrate addition in presence of ATP. Details: species or system Homo sapiens. In outline: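 MAPKAP family kinases were activated by p38α (1:50 molar, 250 μM ATP, 1 h, 30°C). Assays ran in 20 mM HEPES pH 7.5, 10 mM MgCl2, 1 mM DTT, 0.01% BSA, 0.0005% Tween-20, at MgATP fixed at each enzyme's Km(app). The 33P-labelled product peptide was separated by ion exchange. Duplicate experiments. MSK1 (367-802) and MSK2 (351-772) were N-terminal 6xHis constructs from Sf9 cells.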

Data set [3] concerns Rattus norvegicus. As to the kind of experiment: Antiinflammatory activity in acute LPS induced TNF-alpha production in Lewis rat model administered via oral dose pretreated for 4 hrs followed by LPS stimulation and measured after 90 mins […]. The following applies: 5.5 h, time 330 min. The format is functional. A digest of the protocol: (§2)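 Male Lewis rats (225-250 g, 5 per group) were fasted 18 h, then dosed orally at 0.2-60 mg/kg as a suspension in 0.5% methylcellulose/0.025% Tween 20. LPS 1 mg/kg was given i.v. 4 h later. Blood was taken by cardiac puncture 90 min after LPS. Serum TNFα was read by ELISA and drug by LC-MS/MS, three independent experiments. 4-parameter fit. Unbound values were corrected with measured rat plasma protein binding.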

Data set [4] has as its target MAP kinase-activated protein kinase 2 (Homo sapiens, UniProt P49137). As to the kind of experiment: Binding affinity to recombinant N-terminal truncated MK2 (45 to 371 residues) (unknown origin) expressed in Escherichia coli assessed as inhibition constant measured after 15 mins by surface plasmon resonance spectroscopy analysis. (In SPR one partner is held on a chip, and binding of the other changes the refractive index at the surface.)

Data set [5] in a line: Cmax in Sprague-Dawley rat at 3 mg/kg, po measured upto 24 hrs by […] analysis. In kind it is ADME, organism-based. The conditions noted are these: in vivo. A digest of the protocol: (§3)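 Male Sprague-Dawley rats (275-300 g), carotid-catheterized and acclimated overnight. Dosing was i.v. at 1 mpk (n=2) in 70% saline/20% PEG-400/10% ethanol, or oral at 3 mpk (n=3) as a suspension in 0.5% HPMC/Tween. Plasma drug was measured by LC-MS/MS. Cmax and Tmax were read from individual profiles. t½ came from the terminal log-linear slope and AUC by the linear trapezoidal rule. CL = dose/AUC0-∞, Vdss = CL×MRT, F = dose-normalized AUC po/iv.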

A short description of data set [6]: Inhibition of CaMK II (unknown origin). Details: species or system Homo sapiens.
A short description of data set [7]: Inhibition of IL-8 production in LPS induced human PBMC cells preincubated with compound for 1 hr followed by LPS induction and measured after 16 hrs by MSD analysis. The format is functional, cell-based. A digest of the protocol: (§4)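 Human PBMCs were pretreated with compound for 1 h (<1% DMSO final), then stimulated with LPS 100 ng/ml at 37°C. Cytokines in culture media were read by MSD 4-plex: TNFα at 4 h; IL-1β, IL-6 and IL-8 at 16 h. Data are means ±S.E.M. of two independent experiments in duplicate, three donors. IC50 by 4-parameter nonlinear regression.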

Data set [8] addresses Serine/threonine-protein kinase pim-1 (Homo sapiens, UniProt P11309). As to the kind of experiment: Inhibition of Pim1 (unknown origin). A digest of the protocol:
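Kinase panel: 200 kinases were first screened at 1 μM inhibitor for percent inhibition. Those above 50% inhibition were then titrated for IC50. MgATP was fixed at the Km(app) determined for each enzyme.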

Data set [9] can be described thus: AUC in chronic SCW-induced arthritis Lewis rat model plasma at ED50 concentration. The format is ADME, cell-free. In outline:
as §1

Data set [10] is described as follows: Unbound plasma concentration in po dosed LPS-induced Lewis rat model at ED80 concentration measured after 5.5 hrs of initial dose by LC-MS/MS analysis. The format is ADME, organism-based. The conditions noted are these: in vivo. In outline:
as §2

The target in data set [11] is MAP kinase-activated protein kinase 3 (Homo sapiens, UniProt Q16644). As to the kind of experiment: Inhibition of recombinant MK3 (unknown origin) expressed in Escherichia coli using KKKALSRQLSVAA as substrate incubated for 1 hr followed by substrate addition in presence of ATP. A digest of the protocol: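 Recombinant kinase first activated with activated p38α (1:50 molar ratio) and 250 μM ATP for 1 hr at 30°C. Activity measured by 33P-labelled product peptide, separated by ion exchange. MgATP fixed at the Km(app) determined for each enzyme. IC50 values from duplicate experiments.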
MAP kinase-activated protein kinase 3, sequence (Q16644 whole entry): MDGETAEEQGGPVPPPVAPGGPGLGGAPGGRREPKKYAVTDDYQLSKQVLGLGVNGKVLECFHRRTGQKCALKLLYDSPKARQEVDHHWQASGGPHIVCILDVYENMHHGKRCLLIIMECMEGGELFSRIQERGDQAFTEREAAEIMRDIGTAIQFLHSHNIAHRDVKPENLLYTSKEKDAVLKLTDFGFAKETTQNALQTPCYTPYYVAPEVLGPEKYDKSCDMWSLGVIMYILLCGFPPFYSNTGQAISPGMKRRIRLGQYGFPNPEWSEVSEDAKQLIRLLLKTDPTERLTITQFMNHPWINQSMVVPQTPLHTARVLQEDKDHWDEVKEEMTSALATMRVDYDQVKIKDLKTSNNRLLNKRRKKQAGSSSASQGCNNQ

The nature of data set [12]: Half life in Sprague-Dawley rat measured upto 24 hrs by […] analysis. The format is ADME. The conditions noted are these: in vivo. In outline: as §3
Data set [13] is described as follows: Inhibition of AMPK (unknown origin). More on the design: species or system Homo sapiens.
Data set [14] concerns Rattus norvegicus. Briefly: Antiarthritic activity in chronic SCW-induced arthritis Lewis rat model assessed as inhibition of chronic paw swelling administered twice daily via oral gavage for 10 to 21 days. In kind it is organism-based. The conditions noted are these: time 10-21 day. In outline: as §1
A short description of data set [15]: Antiinflammatory activity in human Whole blood cell assessed as inhibition of LPS induced IL-8 production preincubated for 1 hr followed by LPS stimulation and measured after 16 hrs by MSD analysis. In kind it is functional, cell-based. In outline:
(§5)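 Human whole blood was stimulated ex vivo with LPS 100 ng/ml. Plasma cytokines were read by MSD 4-plex: TNFα at 4 h; IL-1β, IL-6 and IL-8 at 16 h. Data are means ±S.E.M. of two independent experiments in duplicate, three donors. IC50 by 4-parameter nonlinear regression.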

A short description of data set [16]: Antiinflammatory activity in human PBMC cells assessed as inhibition of LPS induced IL-1 beta production preincubated for 1 hr followed by LPS stimulation and measured after 16 hrs by MSD analysis. In kind it is functional, cell-based. In outline: as §4
Data set [17] can be described thus: Inhibition of IL-6 production in LPS induced human Whole blood cell preincubated with compound for 1 hr followed by LPS induction and measured after 16 hrs. The format is functional, cell-based. A digest of the protocol:
as §5

MAP kinase-activated protein kinase 2, sequence (P49137 whole entry, the tested form may be a part): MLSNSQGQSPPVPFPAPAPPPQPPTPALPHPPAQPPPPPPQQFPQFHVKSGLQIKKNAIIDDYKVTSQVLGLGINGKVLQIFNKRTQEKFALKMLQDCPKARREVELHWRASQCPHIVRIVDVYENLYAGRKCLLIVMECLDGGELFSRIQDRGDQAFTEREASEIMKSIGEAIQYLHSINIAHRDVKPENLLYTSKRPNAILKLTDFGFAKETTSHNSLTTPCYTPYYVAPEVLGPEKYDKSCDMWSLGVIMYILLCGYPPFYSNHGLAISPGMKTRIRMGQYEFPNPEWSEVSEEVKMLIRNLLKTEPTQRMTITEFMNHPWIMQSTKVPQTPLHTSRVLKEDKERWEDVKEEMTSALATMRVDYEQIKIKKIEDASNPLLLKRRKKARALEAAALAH
Serine/threonine-protein kinase pim-1, sequence (P11309 whole entry): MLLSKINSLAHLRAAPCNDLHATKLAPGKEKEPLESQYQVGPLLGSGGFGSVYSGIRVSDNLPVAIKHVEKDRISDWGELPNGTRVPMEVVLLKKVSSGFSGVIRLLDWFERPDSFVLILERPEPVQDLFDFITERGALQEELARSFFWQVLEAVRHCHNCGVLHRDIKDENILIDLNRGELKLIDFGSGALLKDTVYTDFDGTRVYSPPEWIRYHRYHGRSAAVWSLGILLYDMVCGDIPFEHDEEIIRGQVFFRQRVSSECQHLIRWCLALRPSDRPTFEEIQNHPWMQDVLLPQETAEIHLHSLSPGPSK

On to `Cc1ccc(-c2ccc3c(ccc4sc5c(c43)NC[C@@H](C)NC5=O)n2)cn1`, for which the Cmax (commonly the highest concentration seen after dosing) was 28000 nM in data set [1] and 660 nM in data set [5]. Also, the IC50 – broadly, the midpoint of a concentration-inhibition curve – in [2] was more than 1000 nM; in [6], 70 nM; in data set [7] it was 2090 nM; in data set [8] it was 88 nM; in data set [11], 53 nM; in data set [13], 117 nM. For the same compound, the values for the 50% inhibitory concentration (IC50) in data set [15], in [16] and in data set [17] were more than 20000 nM, 2710 nM and 10300 nM, respectively. The ED50 (commonly the dose that gives a 50% effect, or the effect in half of the subjects) in [3] is 6.9 mg/kg; in data set [14] (Rattus norvegicus, Lewis) it was 20 mg/kg. The ED80 in [3] is 19 mg/kg; in data set [14] (rat, in vivo, po) it was 50 mg/kg. In data set [4], the Ki (in general, a measure of affinity in units of concentration, obtained from inhibition or displacement) is 3 nM. The exposure (AUC) (usually the area under the concentration-time curve, a measure of exposure) in data set [9] was 34 µM·h. This compound came in with a Cp(f) in data set [10] of 340 nM. Besides, in data set [12], the half-life (commonly how long it takes for the measured level to halve) is 9.1 h.

The values are drawn from ChEMBL document CHEMBL5678801, “A benzothiophene inhibitor of mitogen-activated protein kinase-activated protein kinase 2 inhibits tumor necrosis factor alpha production and has oral anti-inflammatory efficacy in acute and chronic models of inflammation” (J Pharmacol Exp Ther, 2010).
